Two molecules from ChEMBL document CHEMBL3108678, “Isolation and synthesis of pulmonarins A and B, acetylcholinesterase inhibitors from the colonial ascidian Synoicum pulmonaria” (J Nat Prod, 2014) can be followed below.

In one series the test system is Escherichia coli. Briefly: Antimicrobial activity against Escherichia coli ATCC 25922 at 8 to 500 ug/ml after 24 hrs. The format is functional, organism-based. A digest of the protocol:
(§1)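 Broth microdilution in Mueller Hinton broth at 37 °C. Samples dissolved in H2O are mixed 1:1 with log-phase bacterial suspension, about 5 × 10⁵ cells per well, and tested at 8 to 500 μg/mL. Growth is followed by optical density. MIC is the lowest concentration giving no OD change after 24 h at 37 °C. Cecropin B (25 μM) serves as positive control.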

Series [1] has as its system Corynebacterium glutamicum. Put plainly: Antimicrobial activity against Corynebacterium glutamicum ATCC 13032 after 24 hrs. The format is functional. The settings on record: ATCC 13032, 24 h. In outline: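 Broth microdilution in Mueller Hinton broth at 37 °C. Compounds were dissolved in water and tested from 8 to 500 μg/mL against log-phase bacteria at a start of about 5 × 10⁵ cells per well. Growth was followed by optical density, with cecropin B (25 μM) as positive control. MIC was taken as the lowest concentration giving no change in optical density after 24 h at 37 °C.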

In another series the test system is MCF7. Briefly: Cytotoxicity against human MCF7 cells. It is filed as cell-based.
Another series concerns HT-29. Put plainly: Cytotoxicity against human HT-29 cells. The format is cell-based.
For the next series, the system named is MRC5. Briefly: Cytotoxicity against human MRC5 cells. It is filed as cell-based.
For series [2], the target named is T1, Acetylcholinesterase (Electrophorus electricus, UniProt O42275). Put plainly: Noncompetitive inhibition of electric eel AChE using acetylthiocholine chloride as substrate after 5 mins by Dixon plot analysis.
T1 sequence (O42275 whole entry): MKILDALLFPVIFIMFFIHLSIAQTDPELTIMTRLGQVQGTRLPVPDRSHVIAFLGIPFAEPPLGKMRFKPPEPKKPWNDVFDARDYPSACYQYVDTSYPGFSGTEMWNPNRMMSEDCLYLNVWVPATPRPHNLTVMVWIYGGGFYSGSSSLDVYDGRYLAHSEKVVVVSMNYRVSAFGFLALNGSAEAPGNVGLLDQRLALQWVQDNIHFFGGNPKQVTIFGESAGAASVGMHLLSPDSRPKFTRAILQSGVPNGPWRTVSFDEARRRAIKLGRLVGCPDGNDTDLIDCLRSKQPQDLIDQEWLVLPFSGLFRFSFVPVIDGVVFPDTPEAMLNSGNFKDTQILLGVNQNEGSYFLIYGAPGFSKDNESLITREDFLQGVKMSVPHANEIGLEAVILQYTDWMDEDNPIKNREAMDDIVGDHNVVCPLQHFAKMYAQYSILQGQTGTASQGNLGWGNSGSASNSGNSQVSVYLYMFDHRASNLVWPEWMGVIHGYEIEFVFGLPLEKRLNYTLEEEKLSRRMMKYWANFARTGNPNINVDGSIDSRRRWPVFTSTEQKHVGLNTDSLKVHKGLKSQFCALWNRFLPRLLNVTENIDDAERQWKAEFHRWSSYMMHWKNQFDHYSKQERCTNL
Series [3] relates to Staphylococcus epidermidis. Briefly: Antimicrobial activity against Staphylococcus epidermidis ATCC 35984 assessed as inhibition of biofilm formation. The format is functional, organism-based.
Series [4] has as its target T1, Acetylcholinesterase. Briefly: Inhibition of electric eel AChE using acetylthiocholine chloride as substrate after 5 mins by Ellman's method. Background: Ellman's reagent forms a yellow product with free thiols.
The test system of another series is Pseudomonas aeruginosa. Briefly: Antimicrobial activity against Pseudomonas aeruginosa ATCC 27853 at 8 to 500 ug/ml after 24 hrs. It is filed as functional, organism-based. In outline: as §1
The next series concerns Staphylococcus aureus. Briefly: Antimicrobial activity against Staphylococcus aureus ATCC 9144 at 8 to 500 ug/ml after 24 hrs. It is filed as functional, organism-based. In outline:
as §1

The test system of another series is A2058. Briefly: Cytotoxicity against human A2058 cells. It is filed as cell-based.

Calls of active or inactive are those of the source. No cut-off for these calls is given here.

As to `COc1c(Br)cc(C(=O)OCC[N+](C)(C)C)cc1Br.[Cl-]`, the result in the series with Escherichia coli, in the series with Pseudomonas aeruginosa and with Staphylococcus aureus was inactive. In series [1], this molecule registered an MIC of 500 µg/mL. The Activity result in the series with MCF7, in the series with HT-29, in the series with MRC5 and with A2058 was “Non-toxic” each time. The same molecule came in with a Ki on Acetylcholinesterase [2] of 90 µM. Moreover, the inhibition entry in series [3] is “inactive”. The half-maximal inhibitory concentration (IC50) against Acetylcholinesterase [4] turned out to be 105 µM.
On to `COc1c(Br)cc(CC(=O)NCCCCC[N+](C)(C)C)cc1Br.[I-]`, for which the result with Escherichia coli, in the series with Pseudomonas aeruginosa and in the series with Staphylococcus aureus was inactive. The same molecule gave an MIC in [1] of 250 µg/mL. Further, the Activity entry in the series on MCF7, with HT-29, in the series on MRC5 and with A2058 was “Non-toxic” in each case. At Acetylcholinesterase [2], the Ki came out at 20 µM. In series [3], the inhibition entry is “inactive”. The IC50 against Acetylcholinesterase [4] turned out to be 36 µM.

A word on the MIC: it is the lowest concentration that inhibits growth of the organism. Low readings indicate a more susceptible organism, high ones a less susceptible organism. Usually Ki stands for a dissociation constant, usually derived from enzyme kinetics or from competition with a known ligand. In general, IC50 refers to the concentration that gives 50% inhibition. A higher IC50 goes with a need for much substance.
